Source: paper PMC4828309 (European journal of immunology, 2016)
“Also recorded” adds a separate entry of the source. No end group written: not given here.

Legend:
DQ molecules = experiment: Peptide elution and HPLC-MS/MS, several DQ molecules reported together; parameters: species or system human
Outline: (§1)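 About 1×10^9 sorted, stably transduced 293T cells expressing DQ+Ii or DQ+Ii+DM were lysed. DQ was captured with anti-DQ mAb SPVL3 on protein A beads. Bound peptides were eluted, separated by HPLC and sequenced by HPLC-MS/MS. Nested Ii-derived peptides were assigned to the CLIP1 core or the CLIP2 register. Results come from 2 independent experiments.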

DQ8-2 [1] = experiment: Cell surface CLIP by flow cytometry, 293T cells expressing DQ8-2 trans-dimer; format: cell-based, human
Outline: (§2)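 Human 293T cells (no endogenous Ii, DM or DQ) were lentivirally transduced with full-length DQ α/β (T2A-linked, GFP vector), Ii, and DM (mCherry vector). They were sorted for GFP, DQ and mCherry. Surface staining used PerCP-Cy5.5 Cer.CLIP1 and biotinylated SPVL3 anti-DQ with streptavidin-APC or -PE-Cy7. Gating was on matched GFP/mCherry levels. Read-outs were MFI and the CLIP/DQ MFI ratio with vs without DM, from 3 independent experiments, mean + SD.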

DQ alleles in T2 cells = format: cell-based, human; settings: T2 lymphoblastoid cells, absence or presence of HLA-DM, flow cytometry
Outline: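 Human B-cell hybrid T2 line (endogenous Ii, MHC class II region deleted) expressing each DQ allele with or without HLA-DM. Cells surface-stained with PerCP-Cy5.5 anti-CLIP (Cer.CLIP1) and biotinylated anti-DQ (SPVL3) detected by streptavidin-APC or -PE-Cy7, alongside isotype-matched controls. Analysed by flow cytometry.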

DQ8 [2] = experiment: Cell surface CLIP by flow cytometry, 293T cells expressing DQ8; format: cell-based, human
Outline: as §2

DQ1 [3] = experiment: Cell surface CLIP by flow cytometry, 293T cells expressing DQ1; format: cell-based, human; settings: 293T DQ1, even in the absence of DM, CerCLIP.1 mAb
Outline: as §2

DQ2 [4] = experiment: Cell surface CLIP by flow cytometry, 293T cells expressing DQ2; format: cell-based, human
Outline: as §2

DQ6 [5] = experiment: Peptide elution and HPLC-MS/MS, DQ6; parameters: species or system human; settings: 293T DQ6+Ii+DM, 2 independent experiments
Outline: as §1

DQ6 [6] = experiment: Cell surface CLIP by flow cytometry, 293T cells expressing DQ6; format: cell-based, human; settings: CerCLIP.1 mAb
Outline: as §2

DQ2-8 [7] = experiment: Cell surface CLIP by flow cytometry, 293T cells expressing DQ2-8 trans-dimer; format: cell-based, human
Outline: as §2

DQ8 βT89G = experiment: Cell surface CLIP by flow cytometry, 293T cells expressing DQ8 βT89G mutant; format: cell-based, human; settings: 293T + Ii, with vs without DM; βT89G disrupts one H-bond; CLIP/DQ ratio
[8] = system: DQ2 with Gly at position 53; settings: ref [22]; cited from earlier work
DQ8 βE86A = experiment: Cell surface CLIP by flow cytometry, 293T cells expressing DQ8 βE86A mutant; format: cell-based, human; settings: 293T + Ii, with vs without DM; βE86A disrupts two H-bonds; CLIP/DQ ratio
sDQ6 = experiment: FP assay of CLIP dissociation from sDQ6; format: binding, human; settings: 50 nM sDQ6-^488CLIP, sDM 0 to 2000 nM, 37°C, pH 5.0
Outline: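 sDQ6 secreted by lentivirus-transduced 293T cells, purified by His-resin then anti-DQ affinity, and thrombin-cleaved overnight. It was loaded with Alexa 488-labelled CLIP (1:5) plus 100 nM sDM for 3 h at 37°C in pH 5.0 citrate-phosphate/NaCl/Tween buffer, then spin-desalted. 50 nM complex, 0–2000 nM sDM and 100 μM unlabelled CLIP1 were read by FP at 37°C. FP was normalised to free-peptide background; rate enhancement was expressed relative to no-DM rate.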

DQ2-8 [9] = experiment: Peptide elution and HPLC-MS/MS, DQ2-8; parameters: species or system human; settings: 293T DQ2-8+Ii+DM, 2 independent experiments
Outline: as §1

DQ8 [10] = experiment: Peptide elution and HPLC-MS/MS, DQ8; parameters: species or system human; settings: 293T DQ8+Ii+DM, 2 independent experiments
Outline: as §1

DQ2 [11] = experiment: Peptide elution and HPLC-MS/MS, DQ2; parameters: species or system human; settings: 293T DQ2+Ii+DM, 2 independent experiments
Outline: as §1

DQ8-2 [12] = experiment: Peptide elution and HPLC-MS/MS, DQ8-2; parameters: species or system human; settings: 293T DQ8-2+Ii+DM, 2 independent experiments
Outline: as §1

DQ1 [13] = experiment: Peptide elution and HPLC-MS/MS, DQ1; parameters: species or system human
Outline: as §1

[14] = target: soluble recombinant HLA-DQ6 (human); experiment: fluorescence polarisation
[15] = target: soluble recombinant HLA-DQ8 (human); experiment: fluorescence polarisation

With “CLIP: Class II associated invariant chain peptide; Ii-derived, endogenous on DQ-expressing cells (Ac-VSK(Alexa Fluor 488)MRMATPLLMQ)” the “CLIP peptides eluted, no DM” value (DQ molecules; 293T DQ+Ii without DM, all DQ alleles, 2 independent experiments) was “prominently presented by all DQ alleles”, the “Cell surface CLIP upon DM co-expression” value (DQ8-2 [1]; 293T DQ8-2+Ii+DM, CerCLIP.1 mAb, flow cytometry, 3 independent experiments) was “retain high levels of cell surface CLIP” and the “Cell surface CLIP level, no DM” value (DQ8-2 [1]; 293T DQ8-2+Ii, absence of DM, CerCLIP.1 mAb, flow cytometry, MFI) was “high”. For the same molecule, the “DM editing resistance relative to DQ8 and DQ2-8” value (DQ8-2 [1]; 293T, DQ8-2 trans-dimer) was “less striking”, the “DM editing of CLIP in T2 cells” value (DQ alleles in T2 cells) was “consistent with those obtained with 293T cells” and the “Cell surface CLIP upon DM co-expression” value (DQ8 [2]; 293T DQ8+Ii+DM, CerCLIP.1 mAb, flow cytometry, 3 independent experiments) was “retain high levels of cell surface CLIP”. The “Cell surface CLIP level, no DM” value (DQ8 [2]; 293T DQ8+Ii, absence of DM, CerCLIP.1 mAb, flow cytometry, MFI) was “high”, the “Reduction in cell surface CLIP by DM” value (DQ8 [2]; 293T cells co-expressing DM with DQ8) was “little or no reduction in CLIP levels” and the “Cell surface CLIP level, no DM” value (DQ1 [3]) was “no detectable CLIP peptide”. For the same molecule, the “DM editing of CLIP upon DM co-expression” value (DQ2 [4]; 293T DQ2+Ii+DM, CerCLIP.1 mAb, flow cytometry, 3 independent experiments) was “relatively resistant to DM editing”, the “Cell surface CLIP level, no DM” value (DQ2 [4]; 293T DQ2+Ii, absence of DM, CerCLIP.1 mAb, flow cytometry, MFI) was “high” and the “DM editing resistance relative to DQ8 and DQ2-8” value (DQ2 [4]; 293T, DQ2) was “less striking”. The “CLIP in peptide eluate, with DM” value (DQ6 [5]) was “not detected”, the “Cell surface CLIP upon DM co-expression” value (DQ6 [6]; 293T DQ6+Ii+DM, 3 independent experiments) was “complete loss of cell surface CLIP” and the “Cell surface CLIP level, no DM” value (DQ6 [6]; 293T DQ6+Ii, absence of DM, MFI) was “high”. The “Cell surface CLIP upon DM co-expression” value (DQ2-8 [7]; 293T DQ2-8+Ii+DM, CerCLIP.1 mAb, flow cytometry, 3 independent experiments) was “retain high levels of cell surface CLIP”, the “Cell surface CLIP level, no DM” value (DQ2-8 [7]; 293T DQ2-8+Ii, absence of DM, CerCLIP.1 mAb, flow cytometry, MFI) was “high” and the “Reduction in cell surface CLIP by DM” value (DQ2-8 [7]; 293T cells co-expressing DM with DQ2-8) was “little or no reduction in CLIP levels”.

In the case of “DM: non-classical MHC protein HLA-DM catalyzing CLIP release and peptide exchange”, the “Change in DM sensitivity of DQ8 mutant” value (DQ8 βT89G) is listed as “little change in DM sensitivity”, the “DM editing of CLIP in T2 cells” value (DQ alleles in T2 cells) is listed as “DQ2 and DQ2-8 were less sensitive to DM than DQ8” and the “DM sensitivity after Gly insertion at α53 of DQ2” value [8] is listed as “restored DM sensitivity; also recorded: marked increase in DM-mediated rate enhancement in the dissociation of a DQ2 binding peptide”. For the same molecule, the “Hierarchy of DM sensitivity among DQ molecules” value (DQ8 [2]; 293T DQ+Ii+DM, DQ8 compared with DQ2-8, DQ2, DQ8-2) was “DQ8 being the least sensitive, followed by DQ2-8, DQ2, and DQ8-2”, the “Change in DM sensitivity of DQ8 mutant” value (DQ8 βE86A) was “partially restore sensitivity to DM” and the “Dissociation rate versus DM concentration” value (sDQ6) was “Peptide dissociation rates increased with increasing DM concentration; also recorded: rates appeared to saturate with increasing DM concentration”.

In the case of LPKPPKPVSKMRMATPLLMQA [CLIP1], the “CLIP1 in peptide eluate, with DM” value (DQ2-8 [9]) is reported as “detected”, the “CLIP1 in peptide eluate, with DM” value (DQ8 [10]) is reported as “detected” and the “CLIP1 in peptide eluate, with DM” value (DQ2 [11]) is reported as “detected”. The “CLIP1 in peptide eluate, with DM” value (DQ8-2 [12]) was “detected”, the “CLIP peptides in eluate, no DM” value (DQ1 [13]; 293T DQ1+Ii without DM) was “detected” and the “CLIP peptides in eluate, with DM” value (DQ1 [13]; 293T DQ1+Ii+DM) was “not in samples co-expressing DM”.

For “PSSGLGVTKQDLGPVPM [CLIPc, reference compound]”, the “CLIPc detection in eluates” value (DQ molecules; DQ samples from 293T cells) was “detected by HPLC-MS/MS from all of the samples (DQ2, DQ2-8 and DQ8-2), except DQ8”.

B1: Alexa Fluor 488-labeled N-acetylated CLIP peptide (peptide)
peptide: Ac-VSK(Alexa Fluor 488)MRMATPLLMQ
B1 gave an intrinsic half-life of the complex [14] of 7 h and an intrinsic half-life of the complex [15] of 58 h.
